In the library only some 1.9% were active in any assay of this set; here they are far more common.
DNA FID counter-1: compounds displacing fluorescent DNA intercalator, primary screen, artefact control for HCV NS3 helicase inhibitor project, biochemical, FID fluorescence; inhibition, % at 7.9 µM; DNA fluorescent intercalator displacement; actives 0.17% (n = 290,000);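 also: 0% = vehicle and 100% = reference compound; higher means more ethidium bromide displaced from hairpin DNA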
HCV core dimer: inhibitors of HCV core protein dimerization, primary screen, biochemical, TR-FRET, high-throughput; TR-FRET GST/Flag-core106 dimerization, 1536-well; inhibition, % at 5 µM; actives 0.33% (n = 300,000);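 active = inhibition above the mean of all tested compounds plus 3 SD, set per screening campaign, cut at about 45% in these data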
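Assay system: Tagged HCV core106 pair (GST and Flag) | Buffer or medium: KF-containing HEPES buffer, pH 7.45, DTT, CHAPS, BSA | Also added: Eu donor and XL665 acceptor anti-tag antibodies | Dosing: One concentration, 5 µM, in 0.5% DMSO | Timing: 4 h at 22.5 °C | Technique: TR-FRET 671 and 617 nm emission | Repeats: Singlicate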
GPR7 antagonist: GPR7 receptor antagonists, primary screen, cell-based, fluorescence, single concentration; actives 1.1% (n = 290,000); GPR7-expressing cells, fluorescence antagonist assay; inhibition, % at 4.4 µM; in the data active = inhibition above about 16%, passing the limit was not always enough;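 also: cells stimulated with the agonist NPW; 0% = agonist with vehicle and 100% = vehicle without agonist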
Target sequence (P48145 whole entry, looked up): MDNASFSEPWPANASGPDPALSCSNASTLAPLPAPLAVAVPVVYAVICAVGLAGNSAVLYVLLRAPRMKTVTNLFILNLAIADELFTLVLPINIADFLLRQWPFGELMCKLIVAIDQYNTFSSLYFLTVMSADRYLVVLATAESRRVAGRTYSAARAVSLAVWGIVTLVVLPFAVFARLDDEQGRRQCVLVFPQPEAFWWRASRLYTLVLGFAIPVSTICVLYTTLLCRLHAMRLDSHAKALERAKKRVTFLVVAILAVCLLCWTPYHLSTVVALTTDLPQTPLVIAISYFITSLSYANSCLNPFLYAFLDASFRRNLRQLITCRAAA
NS3 helicase inh: inhibitors of HCV NS3 helicase, primary screen, biochemical, Cy5 molecular beacon fluorescence. inhibition, % at 10.9 µM. NS3 helicase DNA unwinding. actives 0.56% (n = 290,000). Hepatitis C virus NS3 helicase;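 active = inhibition above the mean of all tested compounds plus 3 SD, set per campaign, cut at about 35% in these data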;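 also: 0% = DMSO wells and 100% = thioflavine S control wells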
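System: NS3 helicase fragment of HCV / Schedule: 1 h at 25 °C / Control set: DMSO alone as 0% and 110 µM thioflavine S as 100% / Reagent: Cy5/quencher beacon DNA duplex and ATP to start / Technique: Cy5 fluorescence / Replication: singlicate / Evaluation: % inhibition of end-to-start signal ratio versus controls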
pCIP destab: p/CIP-EGFP fusion destabilizers, primary screen, fluorescence, F442A cells; Q05BA5; 16 h; decrease of EGFP signal, % at 10 µM; actives 0.01% (n = 290,000);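 active = EGFP signal decrease of at least 30% at 10 µM or well 3 SD below plate mean, unless failing retest; inactive = the rest, including hits failing retest or dose response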
NS3 helicase cf: HCV NS3 helicase inhibitors, retest, confirmation, biochemical, Cy5 molecular beacon fluorescence, triplicate | shares compounds with NS3 helicase inh | actives 31% (n = 1,600) | AID 1943, 2009 | inhibition, % at 10.9 µM | NS3 helicase DNA unwinding;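 active = inhibition above the mean of all tested compounds plus 3 SD, cutoff set per campaign, cut at about 36% in these data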
DNA FID counter-2: compounds displacing fluorescent DNA intercalator, artefact control for HCV NS3 helicase inhibitor project, biochemical, FID fluorescence, triplicate | shares compounds with NS3 helicase inh | DNA fluorescent intercalator displacement | inhibition, % at 7.9 µM | actives 4% (n = 1,600) | AID 1945, 2009;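 also: 0% = vehicle and 100% = reference compound; higher means more displacement of ethidium bromide from the DNA hairpin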
* marks the source's active call; other numbers are inactive results; . = no result shown. Rule as the data show it, unless noted: active = inhibition above about 37%; inactive = the rest.

SMILES	DNA FID counter-1	HCV core dimer	GPR7 antagonist	NS3 helicase inh	pCIP destab	NS3 helicase cf	DNA FID counter-2
CCC(=O)N/C(=N/c1nc(C)cc(C)n1)Nc1ccccc1	-14	-2	19	28	-5	.	.
C[C@@H](NC(=O)[C@@H]1Cc2ccccc2CN1)C(=O)Nc1ccc2c(c1)OCO2	-3	-4	-7	11	-16	.	.
COc1ccc(C2=NN(C(=O)CCC(=O)O)C(c3ccccc3)C2)cc1 (configuration not stated)	-39	.	-9	2	-4	.	.
COc1cccc(-c2nc(-c3ccccc3)c(-c3ccccc3)[nH]2)c1OCC(=O)O	-49	.	-9	46*	-9	64*	-12
CC(=O)Oc1ccc(C(=O)Nc2cccc(-c3nnc(-c4ccco4)o3)c2)cc1	1	7	1	51*	-4	16	-20
CC(=O)c1cccc(N=Cc2c(O)ccc3ccccc23)c1	-2	11	-5	3	4	.	.
C#CCOCCOCCOCCNc1nc(N2CCN(C(=O)CCCCCCCCCCNC(=O)[C@H](CO)n3cc(CCCSC)nn3)CC2)nc(N2CCN(C(=O)CCCCCCCCCCNC(=O)[C@H](CCCN=C(N)N)n3cc(C[C@@H](C)CC)nn3)CC2)n1	.	12	.	.	.	.	.
O=C(NNC1CC(=O)N(c2ccccc2)C1=O)c1ccc(COc2ccccc2Cl)o1 (configuration not stated)	-69	7	-5	60*	0	-12	-27
CCOc1ncccc1C(=O)N1CCN(c2cc(Cl)ccc2C)CC1	-27	5	15	6	2	.	.
N#CC1=C(N)S[C@@H](C(=O)c2ccc(F)cc2)[C@@H]1c1cccs1	-12	8	-8	39*	2	7	16
O=C1OC(c2cccs2)=N/C1=C\c1ccc(-c2ccccc2Cl)o1	-25	.	-1	71*	4	48*	1
Cc1ccc(-c2ccccc2)n1-c1ccc(C(=O)O)cc1	-24	-7	9	33	-5	.	.
Cc1ccc(OCCN2CCN(c3ncnc4sc(C)c(C)c34)CC2)cc1	-6	-89	8	-11	-4	.	.
NS(=O)(=O)c1ccc(CCNC(=O)C(c2ccccc2)c2ccccc2)cc1	-9	12	-2	-2	-7	.	.
O=C(COc1ccc2c3c(c(=O)oc2c1)CCCC3)N1C[C@H]2C[C@@H](C1)c1cccc(=O)n1C2	-27	1	10	46*	-11	-15	-27
CCCC1CCc2[nH]nc(C(=O)NN)c2C1 (configuration not stated)	.	-3	.	.	.	.	.
CCOc1cc(N2CCOCC2)c(OCC)cc1NC(=O)c1c(-c2ccccc2Cl)noc1C	-30	1	-15	-10	-2	.	.
O=C1/C(=C/c2ccco2)SC(=S)N1C1CCS(=O)(=O)C1 (configuration not stated)	-18	21	-5	38*	-4	-26	0
CC(C)Nc1nc(Oc2ccc(=O)n(-c3ccccc3)n2)nc(N(C)C)n1	-37	0	-9	36*	-7	-3	-20
O=C(/C=C/c1ccco1)NCC1(c2ccccc2)CCCC1	-21	-1	-8	36	-5	.	.
CC(=O)c1ccccc1NS(=O)(=O)c1cccc2nsnc12	-2	-2	-9	-1	13	.	.
Cc1cccc(SC2CCN(Cc3nc(CC4CC4)no3)CC2)c1	-8	0	-6	-10	-11	.	.
Cn1cccc1Cc1nnc(SCC(=O)NCc2ccco2)n1CCc1ccccc1	-39	6	-2	36*	-6	-21	-34
COc1ccc(C(=O)Nc2ccc(S(=O)(=O)N3CCCC3)cc2)cc1[N+](=O)[O-]	-4	1	-12	-10	-17	.	.
Cc1ccccc1NC(=O)Cc1nnc(SCC(=O)NC2CCCC2)n1C	-3	-1	-23	-2	-2	.	.
SMILES	DNA FID counter-1	HCV core dimer	GPR7 antagonist	NS3 helicase inh	pCIP destab	NS3 helicase cf	DNA FID counter-2
COc1ccc(CN(CCc2ccccc2)Cc2ccccc2)cc1OC	0	-10	-6	3	-12	.	.
CCOc1ccc(-c2ccc(/C=C3/C(=N)N4C(C)=CSC4=NC3=O)o2)c([N+](=O)[O-])c1	-12	36	-11	48*	2	-3	2
CN(C)CCNC(=O)c1cc2sc3ccccc3c2s1	24	5	0	-25	2	.	.
COc1ccc(NC(=O)c2ccc(NC3=NC4CS(=O)(=O)CC4S3)cc2)cc1 (configuration not stated)	-5	-1	-7	47*	8	-4	11
CCOC(=O)c1cnc(-c2ccccc2)nc1N1CCOCC1	-16	0	-17	49*	-8	-14	-20
COc1ccccc1-c1ccc(/C=C2\C=CC(=O)O2)o1	-15	23	-5	37*	-17	-5	-3
COc1cccc(CN2C(=O)C3CCCN3c3ccc(S(=O)(=O)N4CCOCC4)cc32)c1 (configuration not stated)	-12	44	8	-1	-2	.	.
Cc1sc(NC(=O)CSc2nnc(-c3ccccc3)o2)c(C#N)c1C	-14	11	8	38*	-3	-2	-22
CC[C@@H](C)[C@H](NC(=O)Cc1c(C)c2c(cc(C)c3c(C)c(C)oc32)oc1=O)C(=O)O	-32	.	17	37*	-21	10	-24
Cc1ccc(-c2nn(-c3ccccc3)cc2CO)cc1	-17	-7	9	-31	-5	.	.
O=C(Nc1nnc(-c2ccc3c(c2)CCCC3)o1)c1ccccc1Cl	-12	10	-5	49*	-2	-9	-27
CCN(Cc1ccccc1)C(=O)CN1C(=O)NC2(CC(C)CC(C)(C)C2)C1=O (configuration not stated)	-42	5	-6	-6	-24	.	.
CC(C(=O)O)N1C(=O)/C(=C/C=C/c2ccco2)SC1=S (configuration not stated)	-7	75*	-6	51*	-3	81*	2
